Assay results reported in ChEMBL document CHEMBL1135680, “Use of ab initio calculations to predict the biological potency of carboxylesterase inhibitors” (J Med Chem, 2002).

How the values were obtained:
[1] = target: T1, Liver carboxylesterase (Sus scrofa, UniProt Q29550); experiment: In vitro inhibition of porcine carboxylesterase.
T1 sequence (Q29550 whole entry): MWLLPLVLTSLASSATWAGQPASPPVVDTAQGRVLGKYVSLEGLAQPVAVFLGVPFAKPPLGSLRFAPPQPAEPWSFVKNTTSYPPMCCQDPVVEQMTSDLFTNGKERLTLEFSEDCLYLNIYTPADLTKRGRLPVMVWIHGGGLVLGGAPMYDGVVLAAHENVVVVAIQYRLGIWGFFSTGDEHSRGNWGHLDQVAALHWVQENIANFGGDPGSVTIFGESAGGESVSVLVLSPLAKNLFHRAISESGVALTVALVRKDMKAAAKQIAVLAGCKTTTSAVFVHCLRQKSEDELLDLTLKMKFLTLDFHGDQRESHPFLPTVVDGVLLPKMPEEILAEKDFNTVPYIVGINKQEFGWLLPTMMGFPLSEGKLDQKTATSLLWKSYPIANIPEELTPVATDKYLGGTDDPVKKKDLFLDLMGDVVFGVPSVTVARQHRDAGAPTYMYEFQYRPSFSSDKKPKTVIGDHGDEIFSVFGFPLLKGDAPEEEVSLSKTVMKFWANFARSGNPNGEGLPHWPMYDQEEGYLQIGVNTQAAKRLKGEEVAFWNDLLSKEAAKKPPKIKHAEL

[2] = target: T2, Acylcarnitine hydrolase (Mus musculus, UniProt Q91WG0); experiment: Inhibition of carboxylesterase in murine liver microsomes.; design: species or system Microsome
T2 sequence (Q91WG0 whole entry): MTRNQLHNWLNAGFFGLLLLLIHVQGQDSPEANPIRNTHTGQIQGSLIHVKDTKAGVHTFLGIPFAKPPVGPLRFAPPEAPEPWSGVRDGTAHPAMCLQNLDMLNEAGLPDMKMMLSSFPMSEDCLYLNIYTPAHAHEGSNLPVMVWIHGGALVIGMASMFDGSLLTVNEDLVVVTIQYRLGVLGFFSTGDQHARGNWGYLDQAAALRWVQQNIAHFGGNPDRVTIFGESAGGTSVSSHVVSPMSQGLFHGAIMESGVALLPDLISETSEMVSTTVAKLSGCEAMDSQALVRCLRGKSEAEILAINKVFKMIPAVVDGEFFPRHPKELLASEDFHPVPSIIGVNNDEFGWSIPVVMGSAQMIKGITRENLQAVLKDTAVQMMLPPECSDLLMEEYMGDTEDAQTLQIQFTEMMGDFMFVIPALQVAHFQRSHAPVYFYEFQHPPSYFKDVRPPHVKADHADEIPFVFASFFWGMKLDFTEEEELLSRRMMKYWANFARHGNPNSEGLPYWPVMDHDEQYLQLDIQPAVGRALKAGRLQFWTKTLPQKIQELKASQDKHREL
How it was run: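 Liver microsomes from male Swiss-Webster mice (differential centrifugation, 100000g pellets), solubilized in 1% n-octyl-β-D-glucopyranoside, then dialyzed 48 h at 4 °C to remove it; 0.88 μg protein per well. Assay in 0.1 M sodium phosphate pH 7.4 at 30 °C: 5 min inhibitor preincubation (ethanol ≤1%), 0.5 mM p-nitrophenyl acetate, 405 nm.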

[3] = target: T3, Cocaine esterase (Homo sapiens, UniProt O00748); experiment: In vitro inhibition of carboxylesterase in human liver microsomes.; design: species or system Microsome
T3 sequence (O00748 whole entry): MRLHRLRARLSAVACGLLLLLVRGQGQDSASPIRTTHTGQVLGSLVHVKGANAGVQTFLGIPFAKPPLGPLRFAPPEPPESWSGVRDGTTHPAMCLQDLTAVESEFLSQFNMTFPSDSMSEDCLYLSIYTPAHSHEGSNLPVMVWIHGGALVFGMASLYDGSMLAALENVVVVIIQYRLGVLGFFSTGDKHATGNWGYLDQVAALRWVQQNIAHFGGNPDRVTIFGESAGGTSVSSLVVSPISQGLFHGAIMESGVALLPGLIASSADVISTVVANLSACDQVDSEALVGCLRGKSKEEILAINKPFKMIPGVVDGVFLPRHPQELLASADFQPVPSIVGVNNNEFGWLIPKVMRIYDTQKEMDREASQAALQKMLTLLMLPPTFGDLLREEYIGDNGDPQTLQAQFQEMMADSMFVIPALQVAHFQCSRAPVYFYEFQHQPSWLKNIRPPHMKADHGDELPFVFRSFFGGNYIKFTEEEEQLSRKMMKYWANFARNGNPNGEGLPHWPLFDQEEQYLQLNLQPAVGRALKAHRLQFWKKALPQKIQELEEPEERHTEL

Row | SMILES | IC50 [1] [µM] | IC50 [2] [µM] | -Log IC50 [3]
1 | CCCCCC/C=C/C(=O)C(F)(F)F | 6460 | 14800 | 
2 | CCCCCC[Se]CC(C)=O | 155 | 302 | 
3 | CCCCCC[Se](=O)CC(C)=O (stereo not given) | 9.33 | 15.8 | 5.69
4 | CCCCCC[Se](=O)(=O)CC(C)=O |  | 112 | 
5 | CCCCCCS(=O)(=O)CC(C)=O | 110 | 479 | 
6 | CCCCCCCCC(=O)C(F)F | 24.5 | 44.7 | 5.3
7 | CCCCCCCCC(=O)C(F)(F)F | 21.4 | 38 | 5.36
8 | CCCCCCCC(F)(F)C(=O)C(F)(F)F | 0.115 | 0.162 | 
9 | CCCCCCNCC(=O)C(F)(F)F | 0.017 | 0.0224 | 
10 | CCCCCCSCC(C)=O | 977 | 955 | 
11 | CCCCCC[Se]CC(=O)C(F)(F)F | 0.38 | 0.575 | 
12 | CCCCCCOCC(C)=O | 257 | 427 | 
13 | CCCCCCCCC(=O)CF | 851 | 1780 | 3.85
14 | CCCCCC[S+]([O-])CC(=O)C(F)(F)F (stereo not given) | 0.17 | 0.447 | 6.51
15 | CCCCCC[Se](=O)(=O)CC(=O)C(F)(F)F | 0.0105 | 0.0132 | 
16 | CCCCCC[Se](=O)CC(=O)C(F)(F)F (stereo not given) | 0.000457 | 0.000501 | 
17 | CCCCCCS(=O)(=O)CC(=O)C(F)(F)F | 0.676 | 0.447 | 
18 | CCCCCCC#CC(=O)C(F)(F)F | 955 | 2040 | 
19 | CCCCCCOCC(=O)C(F)(F)F | 0.0437 | 0.12 | 
20 | CCCCCCSCC(=O)C(F)(F)F | 0.00832 | 0.0126 | 
21 | CCCCCCCCC(C)=O [2-DECANONE] | 67600 |  | 
